This note sets out measurements from ChEMBL document CHEMBL3580567 (J Med Chem, 2015).

Active and inactive are the calls of the source. No cut-off for these calls is given here.

The target of series [1] is Glycogen synthase kinase-3 beta (Homo sapiens) (UniProt P49841). Nature of the series: Binding affinity to GSK-3beta receptor (unknown origin) at 10 uM.
Series [2] addresses Cannabinoid receptor 1 (Homo sapiens) (UniProt P21554). Nature of the series: Binding affinity to CB1 receptor (unknown origin) at 10 uM.
The species named for series [3] is Homo sapiens. As to the kind of experiment: Selectivity ratio of Ki for human melatonin receptor-1 to Ki for human melatonin receptor-2.
Series [4] is described as follows: Induction of primary neuronal stem cell differentiation derived from subgranular zone of dentate gyrus of Wistar rat hippocampus assessed as upregulation of TuJ1 expression at 10 uM incubated for 7 days followed by 48 hrs incubation in presence of serum and absence of EGF by DAPI staining-based fluorescence microscopic analysis in presence of melatonin receptor antagonist luzindole. As to conditions: Primary neuron. In kind it is functional. In outline: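 Neurospheres came from the SGZ of the dentate gyrus of adult male Wistar rats (8-12 weeks). They were grown in DMEM/F12 with 10 ng/mL EGF, 10 ng/mL FGF and B27. After 3 days, cultures were treated with compounds for 7 days. They were then plated on poly-L-lysine coverslips for 48 h with serum and without growth factors. Cells were immunostained for TuJ1 and MAP-2 with DAPI nuclei. Positive cells were counted by fluorescence microscopy in five NS per condition over three independent experiments. Untreated cultures gave basal values.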

Series [5] addresses T1, Melatonin receptor type 1B (Homo sapiens, UniProt P49286).
T1 sequence (P49286 whole entry): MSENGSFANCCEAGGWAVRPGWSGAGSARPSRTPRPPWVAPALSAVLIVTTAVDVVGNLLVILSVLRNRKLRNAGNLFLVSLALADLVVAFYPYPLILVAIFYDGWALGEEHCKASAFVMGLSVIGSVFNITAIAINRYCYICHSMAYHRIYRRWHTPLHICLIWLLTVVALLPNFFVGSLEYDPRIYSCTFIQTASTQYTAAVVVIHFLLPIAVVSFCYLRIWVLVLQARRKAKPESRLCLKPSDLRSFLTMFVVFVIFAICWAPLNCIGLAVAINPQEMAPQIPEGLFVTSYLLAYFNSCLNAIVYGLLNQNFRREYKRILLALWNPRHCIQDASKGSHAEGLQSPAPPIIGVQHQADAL
Nature of the series: Agonist activity at human recombinant melatonin receptor-2 expressed in CHO cells assessed as decrease of cAMP level after 10 mins by HTRF assay. Format: functional, cell-based. The essentials:
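Functional agonist profiling was done by CEREP on cells expressing human recombinant MT receptors. MT1 was read by cellular dielectric spectroscopy and MT2 by homogeneous time-resolved fluorescence. The protocols are those on the company website.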

For series [6], the target named is T2, 5-hydroxytryptamine receptor 1A (Homo sapiens) (UniProt P08908).
T2 sequence (whole entry): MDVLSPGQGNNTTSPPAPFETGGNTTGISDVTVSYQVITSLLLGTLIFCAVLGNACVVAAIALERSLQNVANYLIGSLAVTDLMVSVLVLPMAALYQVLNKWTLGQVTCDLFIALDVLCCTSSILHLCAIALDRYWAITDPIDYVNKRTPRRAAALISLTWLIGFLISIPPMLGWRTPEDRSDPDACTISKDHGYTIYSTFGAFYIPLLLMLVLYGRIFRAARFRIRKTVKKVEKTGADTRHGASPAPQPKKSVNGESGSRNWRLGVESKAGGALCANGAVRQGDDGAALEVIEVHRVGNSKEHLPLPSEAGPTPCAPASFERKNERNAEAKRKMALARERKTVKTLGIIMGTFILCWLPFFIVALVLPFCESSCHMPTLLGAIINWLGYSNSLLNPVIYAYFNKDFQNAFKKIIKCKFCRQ
As to the kind of experiment: Binding affinity to 5HT-1A receptor (unknown origin) at 10 uM.

The target in series [7] is T1, Melatonin receptor type 1B. As to the kind of experiment: Agonist activity at human melatonin receptor-2 transfected in CHO cell membranes after 1 hr by GTPgammaS binding assay. Format: functional. Background: Binding of GTPγS marks nucleotide exchange on a G protein.
The target in series [8] is T3, Retinoic acid receptor alpha (Homo sapiens) (UniProt P10276).
T3 sequence (whole entry): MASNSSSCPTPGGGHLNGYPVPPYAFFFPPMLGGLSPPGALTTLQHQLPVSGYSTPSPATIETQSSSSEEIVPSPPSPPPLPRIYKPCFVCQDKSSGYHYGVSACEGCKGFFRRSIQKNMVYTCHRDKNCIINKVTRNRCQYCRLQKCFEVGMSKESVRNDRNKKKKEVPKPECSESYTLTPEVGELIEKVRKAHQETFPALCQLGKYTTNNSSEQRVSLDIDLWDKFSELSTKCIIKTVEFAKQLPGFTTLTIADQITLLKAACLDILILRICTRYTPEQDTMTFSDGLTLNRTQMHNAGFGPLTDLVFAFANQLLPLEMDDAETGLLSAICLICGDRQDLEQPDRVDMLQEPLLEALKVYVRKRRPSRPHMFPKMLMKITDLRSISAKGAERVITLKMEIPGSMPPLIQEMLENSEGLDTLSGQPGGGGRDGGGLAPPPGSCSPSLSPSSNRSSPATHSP
Nature of the series: Binding affinity to RARalpha (unknown origin) at 10 uM.

Series [9] can be described thus: Permeability of the compound at 100 ug/ml after 240 mins by PAMPA. Format: physicochemical. As to conditions: 4 h. In outline: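 For PAMPA-BBB, the filter was coated with porcine brain lipid in dodecane (20 mg/mL). Donor compound was 100 µg/mL in PBS:ethanol 70:30, pH 7.4, and the acceptor held PBS:ethanol 70:30. Plates were incubated 240 min at 25 °C. Acceptor concentration was read by UV-Vis at five wavelengths in four wells, over at least three runs. Eleven quality-control standards were included.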
Background: In PAMPA a lipid-coated filter parts donor from acceptor wells.

Glycogen synthase kinase-3 beta (Homo sapiens), sequence (P49841 whole entry, looked up): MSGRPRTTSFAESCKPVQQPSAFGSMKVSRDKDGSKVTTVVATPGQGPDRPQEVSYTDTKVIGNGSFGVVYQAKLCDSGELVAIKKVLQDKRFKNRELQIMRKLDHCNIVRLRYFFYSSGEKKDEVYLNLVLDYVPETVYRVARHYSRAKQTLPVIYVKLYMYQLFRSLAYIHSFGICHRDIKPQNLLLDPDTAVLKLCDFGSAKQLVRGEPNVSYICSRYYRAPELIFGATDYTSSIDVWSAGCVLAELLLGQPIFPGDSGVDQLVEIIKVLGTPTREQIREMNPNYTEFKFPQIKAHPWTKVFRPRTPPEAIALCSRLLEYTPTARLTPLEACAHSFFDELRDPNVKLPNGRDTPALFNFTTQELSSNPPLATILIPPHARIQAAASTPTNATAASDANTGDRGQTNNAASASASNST
Cannabinoid receptor 1 (Homo sapiens), sequence (P21554 whole entry): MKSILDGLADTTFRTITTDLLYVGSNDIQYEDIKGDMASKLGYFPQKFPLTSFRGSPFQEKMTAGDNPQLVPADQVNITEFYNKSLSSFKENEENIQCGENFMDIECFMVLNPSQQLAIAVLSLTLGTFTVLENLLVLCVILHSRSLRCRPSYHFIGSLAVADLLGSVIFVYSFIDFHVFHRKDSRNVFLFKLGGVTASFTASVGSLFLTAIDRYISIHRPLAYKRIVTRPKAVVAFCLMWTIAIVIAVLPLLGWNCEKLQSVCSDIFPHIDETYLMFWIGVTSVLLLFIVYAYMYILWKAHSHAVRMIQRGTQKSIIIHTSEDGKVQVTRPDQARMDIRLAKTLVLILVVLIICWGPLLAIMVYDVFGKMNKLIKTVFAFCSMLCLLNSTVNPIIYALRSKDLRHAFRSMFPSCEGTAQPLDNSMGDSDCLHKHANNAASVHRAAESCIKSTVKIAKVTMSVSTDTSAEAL

One may read the EC50 as the midpoint of the concentration-response curve. Turning to `COc1ccc2[nH]cc(CCc3nnc(C)o3)c2c1`, the result in series [1], in [2], in series [4], in series [6] and in series [8] was inactive. In addition, the Ratio Ki in series [3] was 3.6. Further, the EC50 in series [5] is 1.6 µM; in series [7], 0.881 µM. Besides, the permeability result in series [9] is reported as “permeable”.
